Converted amounts (≈) assume the structure as drawn. The source made the active and inactive calls.
Experiments:
[1] = Terminal half life in human at 1 g, iv administered every 12 hrs; assay type: ADME, organism-based; conditions: in vivo
[2] = Ratio of AUC in rabbit at 1 g, iv bid to MIC for Staphylococcus aureus HIP 5836 isolate; assay type: functional
Outline: (§1)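 A computer-controlled pump infused vancomycin to mimic the human 1 g i.v. every-12-h profile. Blood was drawn at 0–6 h after infusion start. Vancomycin was measured by latex-boosted immunoturbidimetry (detection limit 0.8 μg/ml). AUC was divided by the MIC, determined by CLSI broth microdilution in cation-adjusted Mueller-Hinton broth.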

Staphylococcus aureus [3] = test: Antibacterial activity against glycopeptide-intermediate resistant Staphylococcus aureus HIP 5836 isolate assessed as reduction of bacterial count after 24 hrs by time kill curve study; assay type: functional
Outline: (§2)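 Duplicate time-kill curves followed CLSI criteria with an inoculum of 10⁵ CFU/ml. Viable counts were taken at 0, 4 and 24 h. Bactericidal activity was defined as a ≥3 log₁₀ CFU/ml drop at 24 h versus the starting inoculum.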

[4] = AUC in human at 1 g, iv administered every 12 hrs; assay type: ADME, organism-based; conditions: plasma
Staphylococcus aureus [5] = test: Antibacterial activity against glycopeptide-intermediate resistant Staphylococcus aureus ATCC 700788 assessed as reduction of bacterial count after 24 hrs by time kill curve study; assay type: functional; outline: as §2
[6] = AUC in rabbit at 1 g, iv administered twice daily; assay type: ADME, organism-based, Oryctolagus cuniculus; conditions: plasma
Outline: (§3)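 Rabbits carried a carotid artery catheter for blood sampling and a jugular-to-cava catheter for infusion. A computer-controlled pump delivered the drug to simulate the human profile of 1 g i.v. twice daily. Vancomycin was measured by latex-boosted immunoturbidimetry, detection limit 0.8 μg/ml. Rabbits per group: n = 3 or 5.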

[7] = Terminal half life in rabbit at 1 g, iv administered twice daily; assay type: ADME, organism-based, Oryctolagus cuniculus; conditions: in vivo; outline: as §3
Staphylococcus aureus [8] = test: Antibacterial activity against glycopeptide-intermediate resistant Staphylococcus aureus HIP 5836 isolate by microbroth dilution method; assay type: functional
Outline: (§4)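 MIC and MBC were determined by broth microdilution in cation-adjusted Mueller-Hinton broth per CLSI guidelines. S. aureus ATCC 29213 served as the control strain. Strains were stored frozen in skim milk at −80°C and subcultured on 5% sheep blood Columbia agar before each run.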

[9] = Cmax in human at 1 g, iv administered every 12 hrs; assay type: ADME, organism-based; design: dose 1 g, route intravenous; conditions: in vivo
Staphylococcus aureus [10] = test: Antibacterial activity against glycopeptide-intermediate resistant Staphylococcus aureus HIP 5836 isolate infected New Zealand white rabbit endocarditis model assessed as bacterial count per gram of microbial vegetation at 1 g, iv administered every 12 hrs for 2 days
[11] = AUC in rabbit at 25 mg/kg, iv; assay type: ADME, organism-based, Oryctolagus cuniculus; design: dose 25 mg/kg, route intravenous; conditions: plasma
Outline: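 Five healthy rabbits received a 25 mg/kg i.v. dose through a jugular-to-cava catheter. Blood was drawn through a carotid catheter at 0, 0.25, 0.5, 1, 2, 3, 4, 5 and 6 h. Plasma vancomycin was measured by latex-boosted immunoturbidimetry, detection limit 0.8 μg/ml. Elimination rate, half-life and AUC were reported as mean ± variation.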

[12] = Ratio of AUC in rabbit at 1 g, iv bid to MIC for Staphylococcus aureus ATCC 700788; assay type: functional; outline: as §1
Staphylococcus aureus [13] = test: Antibacterial activity against glycopeptide-intermediate resistant Staphylococcus aureus ATCC 700788 infected New Zealand white rabbit endocarditis model assessed as bacterial count per gram of microbial vegetation at 1 g, iv administered every 12 hrs for 2 days
[14] = Protein binding in human at 1 g, iv administered every 12 hrs; assay type: ADME, organism-based; conditions: in vivo, read-out: PB
[15] = Cmax in rabbit at 1 g, iv administered twice daily; assay type: ADME, organism-based, Oryctolagus cuniculus; design: dose 1 g, route intravenous; conditions: in vivo; outline: as §3
Staphylococcus aureus [16] = test: Antibacterial activity against glycopeptide-intermediate resistant Staphylococcus aureus ATCC 700788 by microbroth dilution method; assay type: functional; outline: as §4
[17] = AUC in rabbit at 15 mg/kg, iv; assay type: ADME, organism-based, Oryctolagus cuniculus; design: dose 15 mg/kg, route intravenous; conditions: plasma
Outline: (§5)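 Healthy rabbits (n = 5) received telavancin at 15 mg/kg i.v. Blood was drawn through a carotid artery catheter. Plasma telavancin was measured by a validated LC-MS/MS method with a lower limit of quantitation of 0.25 μg/ml. The first-order elimination constant, β-phase half-life and AUC were derived from the concentration-time data.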

Homo sapiens [18] = test: Protein binding in human at 7.5 mg/kg, iv administered every 24 hrs; assay type: ADME, organism-based; design: dose 7.5 mg/kg, route intravenous; conditions: in vivo
[19] = Cmax in rabbit at 7.5 mg/kg, iv administered once daily; assay type: ADME, organism-based, Oryctolagus cuniculus; design: dose 7.5 mg/kg, route intravenous; conditions: in vivo
Outline: (§6)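 A computer-controlled pump infused telavancin at precalculated flow rates to reproduce the human 7.5 mg/kg i.v. once-daily serum profile. Plasma levels were measured by validated LC-MS/MS (n = 3 or 5).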

[20] = AUC in rabbit at 7.5 mg/kg, iv administered once daily; assay type: ADME, organism-based, Oryctolagus cuniculus; design: dose 7.5 mg/kg, route intravenous; conditions: plasma; outline: as §6
[21] = Terminal half life in rabbit at 15 mg/kg, iv; assay type: ADME, organism-based, Oryctolagus cuniculus; design: dose 15 mg/kg, route intravenous; conditions: in vivo; outline: as §5
Oryctolagus cuniculus [22] = test: Protein binding in rabbit at 15 mg/kg, iv; assay type: ADME, organism-based; design: dose 15 mg/kg, route intravenous; conditions: in vivo
[23] = Ratio of AUC in rabbit at 7.5 mg/kg, iv qd to MIC for Staphylococcus aureus HIP 5836 isolate; assay type: functional
Outline: (§7)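 The AUC came from the rabbit infusion simulating human 7.5 mg/kg i.v. once daily. It was divided by each strain's MIC. MICs were determined by CLSI broth microdilution in cation-adjusted Mueller Hinton broth, with S. aureus ATCC 29213 as the control strain.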

[24] = Cmax in human at 7.5 mg/kg, iv administered every 24 hrs; assay type: ADME, organism-based; design: dose 7.5 mg/kg, route intravenous; conditions: in vivo
Staphylococcus aureus [25] = test: Antibacterial activity against glycopeptide-intermediate resistant Staphylococcus aureus HIP 5836 isolate infected New Zealand white rabbit endocarditis model assessed as bacterial count per gram of microbial vegetation at 10 mg/kg, iv administered every 24 hrs for 2 days; assay type: functional
Outline: (§8)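 After 24 h they were inoculated i.v. through the ear vein with 1 ml of 7 × 10⁵ CFU/ml. Bacteremia was confirmed at 18 h, after which animals were randomized. Human-like kinetics were delivered by computer-controlled pump through a cava catheter for 48 h. Animals were killed 6 drug half-lives later. Aortic vegetations were weighed, homogenized and cultured quantitatively on plates, with broth culture for 1 week. Results are median log₁₀ CFU/g: 2 for broth-only growth, 0 for sterile. Sterility rates were compared by Fisher's exact test.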

Homo sapiens [26] = test: Protein binding in human at 10 mg/kg, iv administered every 24 hrs; assay type: ADME, organism-based; design: dose 10 mg/kg, route intravenous; conditions: in vivo
[27] = AUC in human at 10 mg/kg, iv administered every 24 hrs; assay type: ADME, organism-based; design: dose 10 mg/kg, route intravenous; conditions: plasma
Oryctolagus cuniculus [28] = test: Protein binding in rabbit at 10 mg/kg, iv; assay type: ADME, organism-based; design: dose 10 mg/kg, route intravenous; conditions: in vivo
[29] = Cmax in rabbit at 10 mg/kg, iv administered once daily; assay type: ADME, organism-based, Oryctolagus cuniculus; design: dose 10 mg/kg, route intravenous; conditions: in vivo
Staphylococcus aureus [30] = test: Antibacterial activity against glycopeptide-intermediate resistant Staphylococcus aureus HIP 5836 isolate infected New Zealand white rabbit endocarditis model assessed as sterile bacterial vegetation at 10 mg/kg, iv administered every 24 hrs for 2 days; assay type: functional; outline: as §8
Staphylococcus aureus [31] = test: Antibacterial activity against glycopeptide-intermediate resistant Staphylococcus aureus ATCC 700788 infected New Zealand white rabbit endocarditis model assessed as sterile bacterial vegetation at 10 mg/kg, iv administered every 24 hrs for 2 days; assay type: functional; outline: as §8
Staphylococcus aureus [32] = test: Antibacterial activity against glycopeptide-intermediate resistant Staphylococcus aureus HIP 5836 isolate infected New Zealand white rabbit endocarditis model assessed as survival at 10 mg/kg, iv administered every 24 hrs for 2 days; assay type: functional; outline: as §8
Staphylococcus aureus [33] = test: Antibacterial activity against glycopeptide-intermediate resistant Staphylococcus aureus ATCC 700788 infected New Zealand white rabbit endocarditis model assessed as survival at 10 mg/kg, iv administered every 24 hrs for 2 days; assay type: functional; outline: as §8
[34] = Terminal half life in human at 10 mg/kg, iv administered every 24 hrs; assay type: ADME, organism-based; design: dose 10 mg/kg, route intravenous; conditions: in vivo
Staphylococcus aureus [35] = test: Antibacterial activity against glycopeptide-intermediate resistant Staphylococcus aureus ATCC 700788 infected New Zealand white rabbit endocarditis model assessed as bacterial count per gram of microbial vegetation at 10 mg/kg, iv administered every 24 hrs for 2 days; assay type: functional; outline: as §8
[36] = Terminal half life in rabbit at 7.5 mg/kg, iv administered once daily; assay type: ADME, organism-based, Oryctolagus cuniculus; design: dose 7.5 mg/kg, route intravenous; conditions: in vivo; outline: as §6
[37] = Terminal half life in human at 7.5 mg/kg, iv administered every 24 hrs; assay type: ADME, organism-based; design: dose 7.5 mg/kg, route intravenous; conditions: in vivo
[38] = Ratio of AUC in rabbit at 7.5 mg/kg, iv qd to MIC for Staphylococcus aureus ATCC 700788; assay type: functional; outline: as §7
[39] = AUC in human at 7.5 mg/kg, iv administered every 24 hrs; assay type: ADME, organism-based; design: dose 7.5 mg/kg, route intravenous; conditions: plasma

In the case of `CN[C@H](CC(C)C)C(=O)N[C@H]1C(=O)N[C@@H](CC(N)=O)C(=O)N[C@H]2C(=O)N[C@H]3C(=O)N[C@H](C(=O)N[C@H](C(=O)O)c4cc(O)cc(O)c4-c4cc3ccc4O)[C@H](O)c3ccc(c(Cl)c3)Oc3cc2cc(c3O[C@@H]2O[C@H](CO)[C@@H](O)[C@H](O)[C@H]2O[C@H]2C[C@](C)(N)[C@H](O)[C@H](C)O2)Oc2ccc(cc2Cl)[C@H]1O` [VANCOMYCIN], the half-life [1] is reported as 4.6 h, the RatioAUC/MIC [2] is reported as 37.3 and the Activity (Staphylococcus aureus [3]) is reported as “Active”. For the same molecule, the AUC at 12 h [4] was 359 µg·h/mL, the Activity (Staphylococcus aureus [5]) was “Active” and the AUC [6] was 299 µg·h/mL. It also gave a half-life [7] of 3.8 h, an MBC (Staphylococcus aureus [8]) of 128 µg/mL (≈ 88.3 µM) and an MIC (Staphylococcus aureus [8]) of 8 µg/mL (≈ 5.52 µM). It also gave a Cmax [9] of 52 µg/mL, a log10cfu (Staphylococcus aureus [10]) of 6.7 and an AUC [11] of 101 µg·h/mL. It also gave a RatioAUC/MIC [12] of 37.3, a log10cfu (Staphylococcus aureus [13]) of 6.6 and a fraction unbound at 12 h [14] of 0.5. It also gave a Cmax [15] of 46 µg/mL, an MBC (Staphylococcus aureus [16]) of 128 µg/mL (≈ 88.3 µM) and an MIC (Staphylococcus aureus [16]) of 8 µg/mL (≈ 5.52 µM).

`CCCCCCCCCCNCCN[C@@]1(C)C[C@H](O[C@H]2[C@H](Oc3c4cc5cc3Oc3ccc(cc3Cl)[C@@H](O)[C@@H](NC(=O)[C@@H](CC(C)C)NC)C(=O)N[C@@H](CC(N)=O)C(=O)N[C@H]5C(=O)N[C@H]3C(=O)N[C@H](C(=O)N[C@H](C(=O)O)c5cc(O)c(CNCP(=O)(O)O)c(O)c5-c5cc3ccc5O)[C@H](O)c3ccc(c(Cl)c3)O4)O[C@H](CO)[C@@H](O)[C@@H]2O)O[C@@H](C)[C@H]1O` [TELAVANCIN] showed an AUC [17] of 270 µg·h/mL, an Activity (Homo sapiens [18]) of 90% and a Cmax [19] of 90 µg/mL. The log10CFU/ml (Staphylococcus aureus [3]) was 2, the AUC [20] was 638 µg·h/mL and the half-life [21] was 1.2 h. The Activity (Oryctolagus cuniculus [22]) was 90%, the RatioAUC/MIC [23] was 159.5 and the Cmax [24] was 89 µg/mL. For the same molecule, the log10CFU/ml (Staphylococcus aureus [5]) was 2, the log10cfu (Staphylococcus aureus [25]) was 4.4 and the Activity (Homo sapiens [26]) was 90%. It also gave an MBC (Staphylococcus aureus [8]) of 8 µg/mL (≈ 4.56 µM), an MIC (Staphylococcus aureus [8]) of 4 µg/mL (≈ 2.28 µM) and an AUC at 24 h [27] of 785 µg·h/mL. For the same molecule, the Activity (Oryctolagus cuniculus [28]) was 90%, the Cmax [29] was 114 µg/mL and the Activity (Staphylococcus aureus [30]) was 31%. The Activity (Staphylococcus aureus [31]) was 37%, the Activity (Staphylococcus aureus [32]) was 94% and the Activity (Staphylococcus aureus [33]) was 94%. The half-life [34] was 7.41 h, the log10cfu (Staphylococcus aureus [35]) was 4.6 and the half-life [36] was 4.6 h. For the same molecule, the half-life [37] was 6.18 h, the RatioAUC/MIC [38] was 638 and the AUC at 24 h [39] was 604 µg·h/mL. It also gave an MBC (Staphylococcus aureus [16]) of 4 µg/mL (≈ 2.28 µM) and an MIC (Staphylococcus aureus [16]) of 1 µg/mL (≈ 0.57 µM).

Reference: ChEMBL document CHEMBL1157365, “Efficacy of telavancin in the treatment of experimental endocarditis due to glycopeptide-intermediate Staphylococcus aureus” (Antimicrob Agents Chemother, 2007)
